The values below come from ChEMBL document CHEMBL3612021, “Structure-kinetics relationships of Capadenoson derivatives as adenosine A1 receptor agonists” (Eur J Med Chem, 2015).

The target of assay [1] is T1, Adenosine receptor A2b (Homo sapiens) (UniProt P29275).
T1 sequence (whole entry): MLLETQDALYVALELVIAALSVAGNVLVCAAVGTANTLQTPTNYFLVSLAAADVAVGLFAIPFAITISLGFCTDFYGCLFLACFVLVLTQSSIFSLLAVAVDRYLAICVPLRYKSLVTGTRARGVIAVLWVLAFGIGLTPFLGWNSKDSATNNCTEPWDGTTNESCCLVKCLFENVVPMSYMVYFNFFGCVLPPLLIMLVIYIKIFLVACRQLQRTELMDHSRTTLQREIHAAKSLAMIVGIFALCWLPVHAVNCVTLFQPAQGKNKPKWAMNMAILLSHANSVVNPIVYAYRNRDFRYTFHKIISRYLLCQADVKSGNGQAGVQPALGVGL
As to the kind of experiment: Displacement of [3H]PSB603 from human adenosine A2B receptor expressed in CHO cell membranes at 1 uM by competition association assay. The procedure, abridged: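 Single-point test at 1 µM measuring percent displacement of specific [3H]PSB603 binding on CHO membranes stably expressing human A2B receptors.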
(Loss of bound radioactivity is the signal in a displacement assay; it reports binding, not function.)

Assay [2] concerns the target T2, Adenosine receptor A3 (Homo sapiens) (UniProt P0DMS8).
T2 sequence (whole entry): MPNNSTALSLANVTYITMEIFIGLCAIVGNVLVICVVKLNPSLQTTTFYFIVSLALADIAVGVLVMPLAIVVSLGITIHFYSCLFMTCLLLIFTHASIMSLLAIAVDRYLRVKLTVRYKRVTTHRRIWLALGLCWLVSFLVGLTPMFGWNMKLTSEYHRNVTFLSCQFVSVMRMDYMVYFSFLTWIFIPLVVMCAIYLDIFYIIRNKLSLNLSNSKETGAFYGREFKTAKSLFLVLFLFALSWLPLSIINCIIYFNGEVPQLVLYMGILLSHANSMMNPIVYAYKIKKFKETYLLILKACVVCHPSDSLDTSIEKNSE
The experiment in a line: Displacement of [3H]PSB11 from human adenosine A3 receptor expressed in CHO cell membranes at 1 uM by competition association assay. Put shortly: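 Single-point screen at 1 µM measuring displacement of specific [3H]PSB11 binding on CHO cell membranes stably expressing human A3 receptors.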

In a further assay the target is T3, Adenosine receptor A1 (Homo sapiens, UniProt P30542).
T3 sequence (P30542 whole entry): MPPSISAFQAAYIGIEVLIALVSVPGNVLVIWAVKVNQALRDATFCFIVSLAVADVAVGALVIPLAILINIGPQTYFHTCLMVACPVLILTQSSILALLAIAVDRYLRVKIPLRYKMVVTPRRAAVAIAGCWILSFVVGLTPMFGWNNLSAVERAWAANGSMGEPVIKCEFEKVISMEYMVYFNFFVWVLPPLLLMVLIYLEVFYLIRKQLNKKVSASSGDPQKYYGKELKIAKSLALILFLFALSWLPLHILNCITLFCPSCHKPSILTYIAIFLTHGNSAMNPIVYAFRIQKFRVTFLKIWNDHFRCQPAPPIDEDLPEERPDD
As to the kind of experiment: Agonist activity at human adenosine A1 receptor expressed in CHO cell membranes by [35S]GTPgammaS binding assay. It counts as functional. The procedure, abridged:
(§1)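 CHO-hA1 membrane homogenates (3 µg) equilibrated 30 min at 25 °C in 50 mM Tris, 100 mM NaCl, 5 mM MgCl2, 1 mM EDTA, 1 mM DTT, 0.05% BSA, pH 7.4, with 3 µM GDP, saponin and ligand over a concentration range. [35S]GTPγS then added (final 0.3 nM) and incubated 90 min at 25 °C. Filtration on GF/B, ice-cold washes, scintillation counting. n = 3.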
(In general: Binding of GTPγS marks nucleotide exchange on a G protein.)

For assay [3], the target named is T4, Adenosine receptor A1 (Homo sapiens) (UniProt P30542).
T4 sequence (whole entry): T3 sequence (P30542 whole entry)
As to the kind of experiment: Agonist activity at human adenosine A1 receptor expressed in CHO cell membranes by [35S]GTPgammaS binding assay relative to 100 uM CPA. In kind it is functional. Put shortly:
as §1

The target of assay [4] is Adenosine receptors; A1 & A3 (Homo sapiens) (UniProt P30542+P0DMS8). The experiment in a line: Selectivity for human adenosine A1 receptor expressed in CHO cell membranes over human adenosine A3 receptor expressed in CHO cell membrane. In kind it is cell-based.
Assay [5] has as its target T4, Adenosine receptor A1 (Homo sapiens). The experiment in a line: Displacement of [3H]DPCPX from human adenosine A1 receptor expressed in CHO cell membranes assessed as dissociation rate constant by competition association assay. Put shortly: (§2)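 Competition association assay on CHO cell membranes stably expressing hA1, with [3H]DPCPX as tracer. kon and koff come from these association curves (n ≥ 3, ± SEM). Residence time is shown alongside koff and corresponds to 1/koff in minutes.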

Assay [6] shares this target. As to the kind of experiment: Displacement of [3H]DPCPX from human adenosine A1 receptor expressed in CHO cell membranes assessed as kinetic rate index by measuring ratio of binding at earlier and later time points by competition association assay. The procedure, abridged: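 Dual-point competition association assay with [3H]DPCPX on CHO membranes stably expressing hA1. Specific binding is read at two time points in the presence of the test ligand. KRI is the ratio of binding at the earlier to the later time point (n = 2; both values reported).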

The target is the same in assay [7]. As to the kind of experiment: Displacement of [3H]DPCPX from human adenosine A1 receptor expressed in CHO cell membranes at 1 uM by competition association assay.
For assay [8], the target named is Adenosine receptor A2a (Homo sapiens) (UniProt P29274). The experiment in a line: Displacement of [3H]ZM241385 from human adenosine A2A receptor expressed in HEK293 cell membranes at 1 uM by competition association assay.
For assay [9], the target named is T4, Adenosine receptor A1 (Homo sapiens). As to the kind of experiment: Displacement of [3H]DPCPX from human adenosine A1 receptor expressed in CHO cell membranes assessed as association rate constant by competition association assay. The procedure, abridged: as §2
The target is the same in assay [10]. As to the kind of experiment: Displacement of [3H]DPCPX from human adenosine A1 receptor expressed in CHO cell membranes assessed as residence time by competition association assay. Put shortly: as §2

Bounds are passed on as bounds.

Sequence of Adenosine receptor A2a (Homo sapiens) (P29274 whole entry): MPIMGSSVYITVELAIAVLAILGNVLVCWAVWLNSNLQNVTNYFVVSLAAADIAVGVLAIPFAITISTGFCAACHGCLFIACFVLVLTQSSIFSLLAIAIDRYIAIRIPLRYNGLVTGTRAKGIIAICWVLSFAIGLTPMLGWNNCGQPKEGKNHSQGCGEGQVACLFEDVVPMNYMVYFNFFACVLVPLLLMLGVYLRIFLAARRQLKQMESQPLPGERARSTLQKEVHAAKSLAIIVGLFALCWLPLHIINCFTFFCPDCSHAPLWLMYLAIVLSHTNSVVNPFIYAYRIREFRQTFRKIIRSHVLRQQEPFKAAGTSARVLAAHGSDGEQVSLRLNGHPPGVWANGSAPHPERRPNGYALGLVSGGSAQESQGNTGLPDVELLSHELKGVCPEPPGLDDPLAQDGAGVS

In the case of `COc1ccc(-c2c(C#N)c(N)nc(SCc3csc(-c4ccc(Cl)cc4)n3)c2C#N)cc1`, the inhibition in assay [1] was 20%; in assay [2], 19%; in assay [7] it was above 80%; in [8], 5.8%. The molecule further came in with an EC50 at Adenosine receptor A1 of 2.9 nM. The molecule further displayed an Emax in [3] of 83%. In [4], the Selectivity ratio is above 100. Moreover, the K in [5] was 0.0076 min⁻¹; in assay [9], 2.6 ×10⁶ /M/min. In addition, the Ratio in assay [6] came to 2.55. For the same molecule, the TIME in [10] stood at 2.2 h.

As for `COc1ccc(-c2c(C#N)c(N)nc(SCc3csc(-c4ccc(I)cc4)n3)c2C#N)cc1`, the K in assay [5] came out at 0.011 min⁻¹; in assay [9], 1.6 ×10⁶ /M/min. Further, the Ratio in assay [6] is 2.07. Also, the inhibition in assay [7] was above 80%. Also, the TIME in assay [10] came out at 1.51 h.

Turning to `COc1ccc(-c2c(C#N)c(N)nc(SCc3nc(-c4ccc(Cl)cc4)sc3Cl)c2C#N)cc1`, the K in [5] amounted to 0.028 min⁻¹; in assay [9] it was 1.4 ×10⁶ /M/min. The Ratio in assay [6] worked out at 1.79. Moreover, in [10], the TIME was 0.595 h.

For `N#Cc1c(N)nc(SCc2csc(-c3ccc(Cl)cc3)n2)c(C#N)c1-c1ccc(OCCO)cc1` [CAPADENOSON], the inhibition in assay [1] is 2.5%; in [2], 1.2%; in assay [7], above 80%; in assay [8], 0%. For the same molecule, it took 1.1 nM to reach a half-maximal effect on Adenosine receptor A1 (EC50). The Emax in [3] came out at 97%. Moreover, the Selectivity ratio in assay [4] was above 100. Moreover, the K in assay [5] amounted to 0.036 min⁻¹; in assay [9], 2.4 ×10⁷ /M/min. In assay [6], the Ratio was 1.42. Moreover, the TIME in assay [10] came out at 0.463 h.

As for `COc1ccc(-c2c(C#N)c(N)nc(SCc3csc(-c4cccc(Cl)c4)n3)c2C#N)cc1`, the K in assay [5] turned out to be 0.025 min⁻¹; in [9], 7.7 ×10⁵ /M/min. The Ratio in [6] stood at 1.6. Besides, the inhibition in [7] is above 80%. Besides, the TIME in [10] was 0.667 h.

For `COc1ccc(-c2c(C#N)c(N)nc(SCc3csc(-c4ccc(C)cc4)n3)c2C#N)cc1`, in assay [6], the Ratio is 1.25. In addition, in [7], the inhibition is above 80%.

Regarding `COc1ccc(-c2c(C#N)c(N)nc(SCc3csc(-c4ccc(Cl)cn4)n3)c2C#N)cc1`, the K in [5] is 0.035 min⁻¹; in assay [9] it was 3.4 ×10⁶ /M/min. Moreover, in assay [6], the Ratio turned out to be 1.64. Moreover, the inhibition in assay [7] is above 80%. The TIME in assay [10] stood at 0.477 h.

As for `COc1ccc(-c2c(C#N)c(N)nc(SCc3csc(-c4ccc(Br)cc4)n3)c2C#N)cc1`, the values for the K in [5] and in [9] were 0.02 min⁻¹ and 2.4 ×10⁶ /M/min, respectively. Further, the Ratio in assay [6] worked out at 1.55. Further, the inhibition in [7] was above 80%. For the same molecule, in assay [10], the TIME came out at 0.833 h.

Turning to `COc1ccc(-c2c(C#N)c(N)nc(SCc3csc(-c4ccccc4Cl)n3)c2C#N)cc1`, the K in assay [5] came out at 0.024 min⁻¹; in [9] it was 9.4 ×10⁵ /M/min. Further, the Ratio in assay [6] came to 1.53. This molecule returned an inhibition in assay [7] above 80%. Also, in [10], the TIME came out at 0.695 h.

`N#Cc1c(N)nc(SCc2csc(-c3ccc(Cl)cc3)n2)c(C#N)c1-c1ccc2c(c1)OCO2`: the K in assay [5] turned out to be 0.016 min⁻¹; in [9], 2.4 ×10⁶ /M/min. The Ratio in [6] came to 2. For the same molecule, the inhibition in assay [7] was above 80%. Besides, the TIME in assay [10] came out at 1.04 h.

Turning to `COc1ccc(-c2c(C#N)c(N)nc(SCc3csc(-c4ccccc4)n3)c2C#N)cc1`, the inhibition in assay [1] is 63%; in assay [2], 27%; in assay [7], above 80%; in assay [8] it was 0%. Moreover, the EC50 at Adenosine receptor A1 is 1.9 nM. Besides, in [3], the Emax was 105%. Further, in [4], the Selectivity ratio was above 100. In addition, in assay [6], the Ratio came out at 1.23.

As to `COc1ccc(-c2c(C#N)c(N)nc(SCc3csc(N4CCOCC4)n3)c2C#N)cc1`, the inhibition in assay [1] was 0%; in assay [2], 51%; in assay [7], above 80%; in [8], 0%. At Adenosine receptor A1, this molecule yielded an EC50 of 1.9 nM. In assay [3], this molecule displayed an Emax of 104%. Moreover, the Selectivity ratio in assay [4] is above 100. Further, the Ratio in assay [6] is 1.12.

On to `COc1ccc(-c2c(C#N)c(N)nc(SCc3csc(-c4ccc(F)cc4)n3)c2C#N)cc1`, for which the K in [5] was 0.033 min⁻¹; in assay [9], 4.6 ×10⁶ /M/min. Further, in assay [6], the Ratio came to 1.56. Besides, in [10], the TIME was found to be 0.505 h.

Turning to `COc1ccc(-c2c(C#N)c(N)nc(SCc3csc(-c4ccc(Br)cn4)n3)c2C#N)cc1`, the K worked out at 0.03 min⁻¹ in assay [5] and 1.4 ×10⁶ /M/min in [9]. Also, the Ratio in assay [6] was determined as 1.71. Further, the inhibition in assay [7] was above 80%. Besides, the TIME in assay [10] came out at 0.555 h.

Regarding `COc1ccc(-c2c(C#N)c(N)nc(SCc3csc(-c4ccc(Cl)c(Cl)c4)n3)c2C#N)cc1`, the K in [5] came to 0.019 min⁻¹; in assay [9], 1.1 ×10⁶ /M/min. In assay [6], the Ratio was found to be 2.35. Moreover, the TIME in [10] came to 0.877 h.

Turning to `COc1ccc(-c2nc(CSc3nc(N)c(C#N)c(-c4ccc(OC)cc4)c3C#N)cs2)cc1`, in assay [6], the Ratio amounted to 1.22.

Regarding `COc1ccc(-c2c(C#N)c(N)nc(SCc3csc(-c4ccccn4)n3)c2C#N)cc1`, the inhibition in [1] was 0%; in assay [2], 22%; in assay [7], above 80%; in assay [8] it was 0%. The molecule further registered an EC50 on Adenosine receptor A1 of 7.6 nM. In assay [3], this molecule showed an Emax of 99%. Moreover, the Selectivity ratio in assay [4] was above 100. The Ratio in [6] was 1.08.

With `N#Cc1c(N)nc(SCc2csc(-c3ccc(Cl)cc3)n2)c(C#N)c1-c1ccc(O)cc1`, the K stood at 0.028 min⁻¹ in assay [5] and 4.3 ×10⁶ /M/min in assay [9]. The Ratio in [6] stood at 2.07. In assay [7], this molecule gave an inhibition above 80%. Moreover, in [10], the TIME came out at 0.595 h.

As for `COc1ccc(-c2c(C#N)c(N)nc(SCc3cscn3)c2C#N)cc1`, the results for the inhibition in assay [2] and in [8] were 50% and 0%, respectively. In addition, on Adenosine receptor A1, the response was half-maximal at 1.5 nM (EC50). Also, in [3], the Emax came out at 55%. Besides, the Selectivity ratio in [4] is above 100. The Ratio in [6] amounted to 1.

As a reminder, the inhibition is the percentage by which the read-out fell short of the control. Higher therefore signals a strong effect. As usually defined, the EC50 is the concentration needed to bring the measured effect to its halfway point. Higher therefore signals a need for much substance. A word on the Emax: it is the maximal effect, on the per cent scale that the assay sets.
